Ends that are not written are not given here.
What was measured:
[1] = biological target: T1, transporter associated with antigen processing (TAP) (Homo sapiens, UniProt Q03518+Q03519); experiment: Streptolysin O peptide transport assay; type: biochemical
T1 sequence (Q03518 1-748): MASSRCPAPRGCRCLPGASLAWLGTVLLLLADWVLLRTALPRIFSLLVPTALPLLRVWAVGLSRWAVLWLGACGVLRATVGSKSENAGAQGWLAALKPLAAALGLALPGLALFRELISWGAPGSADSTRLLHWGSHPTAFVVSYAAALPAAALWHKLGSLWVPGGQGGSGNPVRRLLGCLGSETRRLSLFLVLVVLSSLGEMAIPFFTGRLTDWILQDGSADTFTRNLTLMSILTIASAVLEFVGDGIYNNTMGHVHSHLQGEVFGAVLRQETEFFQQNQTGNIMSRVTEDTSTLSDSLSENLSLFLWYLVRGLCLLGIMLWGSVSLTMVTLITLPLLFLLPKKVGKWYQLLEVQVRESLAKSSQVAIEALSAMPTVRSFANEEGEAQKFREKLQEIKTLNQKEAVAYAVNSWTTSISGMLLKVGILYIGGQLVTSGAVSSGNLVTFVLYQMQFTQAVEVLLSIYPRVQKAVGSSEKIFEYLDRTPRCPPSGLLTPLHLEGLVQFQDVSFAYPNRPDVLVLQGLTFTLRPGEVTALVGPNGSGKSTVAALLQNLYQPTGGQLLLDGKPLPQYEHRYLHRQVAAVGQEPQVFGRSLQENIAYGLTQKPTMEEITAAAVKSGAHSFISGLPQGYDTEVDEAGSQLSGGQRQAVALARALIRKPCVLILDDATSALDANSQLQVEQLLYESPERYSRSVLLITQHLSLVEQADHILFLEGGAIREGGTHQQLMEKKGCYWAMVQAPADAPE
T1 sequence (Q03519 1-686): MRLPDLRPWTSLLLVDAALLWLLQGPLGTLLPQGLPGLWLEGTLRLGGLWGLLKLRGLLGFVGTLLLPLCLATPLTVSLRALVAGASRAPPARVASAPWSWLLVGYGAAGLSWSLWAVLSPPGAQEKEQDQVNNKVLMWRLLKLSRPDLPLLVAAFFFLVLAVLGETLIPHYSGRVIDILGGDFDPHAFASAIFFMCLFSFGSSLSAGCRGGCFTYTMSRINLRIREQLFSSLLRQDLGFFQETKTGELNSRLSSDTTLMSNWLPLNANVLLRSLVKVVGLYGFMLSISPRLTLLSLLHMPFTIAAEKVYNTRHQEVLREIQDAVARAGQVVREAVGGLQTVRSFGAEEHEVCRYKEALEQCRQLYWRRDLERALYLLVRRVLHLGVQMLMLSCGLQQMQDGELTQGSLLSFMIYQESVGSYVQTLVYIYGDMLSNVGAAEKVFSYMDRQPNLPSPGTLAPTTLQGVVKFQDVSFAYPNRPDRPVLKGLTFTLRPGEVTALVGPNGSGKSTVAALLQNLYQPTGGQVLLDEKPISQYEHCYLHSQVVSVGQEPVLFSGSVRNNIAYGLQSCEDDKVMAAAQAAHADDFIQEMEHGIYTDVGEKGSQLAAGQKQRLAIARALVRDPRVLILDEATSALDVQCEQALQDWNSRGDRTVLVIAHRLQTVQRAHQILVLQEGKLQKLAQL
Outline: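 TAP+ T1 TxB hybrid cells (10^6/sample; grown in RPMI 1640, 4 mM Hepes, 5% FCS, 3 mM l-glutamine) permeabilised with streptolysin O (15 U/ml) for 15 min on ice. Then 5 min at 37°C with 100 ng chloramine-T 125I-labelled reporter peptide, ATP (100 mM stock) and competitor peptide dilutions. TAP-negative T2 cells served as negative control. Duplicates; triplicates for T2 and uninhibited T1.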

[2] = biological target: HLA-A*0201 molecules (Homo sapiens, UniProt P04439, D140Y/D185E/D98H/E176V/E277Q/G131W/G231S/I119V/I121R/I166T/I218V/L300P/L318F/N151K/N90K/P208A/P217A/Q86G/Q94H/R138H/R169H/T345S); experiment: Class I peptide-binding affinity assay

HPTLDKVLEV [HPTLDKVLEV]
IC50 [1]: 355 µM

RTLDKVLEV [RTLDKVLEV]
IC50 [1]: 30 to 45 µM
IC50 [2]: 0.04 µM

PTLDKVLEV [PTLDKVLEV]
IC50 [1]: 175 µM

KSADHPTLDKVLEV [KSADHPTLDKVLEV]
IC50 [1]: 102 µM

Reference: publication PMC2193344 (The Journal of Experimental Medicine, 2001)
